Laboratory results: article PMC3495079 (Biochemistry, 2012)

How the values were obtained:
[1] = target: T1, CeDcpS (Caenorhabditis elegans, UniProt G5EFS4); test: Fluorescence titration; type: binding, C. elegans; conditions: 20 °C, 50 mM Tris HCl, 200 mM KCl, 0.5 mM EDTA, 1 mM DTT, pH 7.6
T1 sequence (G5EFS4 1-311): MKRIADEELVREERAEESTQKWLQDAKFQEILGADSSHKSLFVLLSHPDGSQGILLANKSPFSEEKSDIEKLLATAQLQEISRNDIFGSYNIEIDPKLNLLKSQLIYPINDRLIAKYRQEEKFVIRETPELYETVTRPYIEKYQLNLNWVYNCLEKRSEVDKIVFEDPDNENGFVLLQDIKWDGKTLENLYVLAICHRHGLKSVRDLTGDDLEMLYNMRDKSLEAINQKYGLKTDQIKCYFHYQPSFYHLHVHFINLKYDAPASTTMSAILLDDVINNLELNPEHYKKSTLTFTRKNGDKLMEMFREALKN
Method in brief: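 His-tagged CeDcpS was expressed in E. coli and purified by Ni-NTA and gel filtration. Binding was read as quenching of intrinsic Trp fluorescence using time-synchronized titration. Ligand solutions of increasing concentration (5 μM–2 mM) were added to 0.2 μM initial protein. Excitation was 280 nm and emission 340 nm, corrected for dilution and inner filter. KAS was fitted by non-linear regression and reported as a weighted average of 3–5 titrations.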

[2] = test system: recombinant C. elegans decapping scavenger; test: Competitor inhibition of CeDcpS hydrolytic activity; type: biochemical
[3] = target: T2, AsDcpS (Ascaris suum, UniProt D3K0N9); test: Fluorescence titration; type: binding, A. suum; conditions: 20 °C, 50 mM Tris HCl, 200 mM KCl, 0.5 mM EDTA, 1 mM DTT, pH 7.6
[4] = target: T3, HsDcpS (Homo sapiens, UniProt Q96C86); conditions: 20 °C, 50 mM Tris HCl, 200 mM KCl, 0.5 mM EDTA, 1 mM DTT, pH 7.6; cited from earlier work
T3 sequence (Q96C86 1-337): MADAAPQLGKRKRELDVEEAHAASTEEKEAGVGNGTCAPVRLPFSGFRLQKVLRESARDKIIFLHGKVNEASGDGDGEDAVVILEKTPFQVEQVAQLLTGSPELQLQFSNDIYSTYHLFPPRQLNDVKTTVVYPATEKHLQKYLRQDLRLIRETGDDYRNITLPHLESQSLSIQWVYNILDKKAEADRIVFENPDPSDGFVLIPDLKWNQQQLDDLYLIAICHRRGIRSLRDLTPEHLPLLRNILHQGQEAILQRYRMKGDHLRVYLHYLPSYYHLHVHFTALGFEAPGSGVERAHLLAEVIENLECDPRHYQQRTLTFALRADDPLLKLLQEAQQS

[5] = target: T2, AsDcpS; test: HPLC analysis of cap analog hydrolysis by recombinant DcpS; type: biochemical, A. suum; conditions: 15 μM substrate; for Hydrolysis by DcpS (HPLC): up to 24 h; for Hydrolysis by DcpS (HPLC, Figure 3): 0.02 μM DcpS
[6] = target: T3, HsDcpS; test: HPLC analysis of cap analog hydrolysis by recombinant DcpS; type: biochemical; conditions: 15 μM substrate; for Hydrolysis by DcpS (HPLC): up to 24 h
Method in brief: (§1)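 His-tagged recombinant enzyme was expressed in E. coli and purified by Ni-NTA and gel filtration. Cap analog (15 μM) was preincubated 10 min, then DcpS was added at 0.02 or 0.2 μM. Buffers were Tris/MgAc/(NH4)2SO4 at 37 °C, or Tris/KCl/EDTA/DTT at 20 °C. Aliquots were taken at 5–60 min and 24 h and heat-stopped (97 °C, 2.5 min). Reverse-phase HPLC used a methanol/KH2PO4 gradient with A260 and fluorescence detection. Products were identified by retention time, and % substrate hydrolyzed was recorded.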

[7] = target: T1, CeDcpS; test: as above; type: biochemical, C. elegans; conditions: 15 μM substrate; for Hydrolysis by DcpS (HPLC): up to 24 h; for Hydrolysis by DcpS (HPLC, Figure 3): 0.02 μM DcpS
Method in brief: as §1

[8] = target: ScDcpS (Saccharomyces cerevisiae, UniProt Q06151); test: as above; type: biochemical, S. cerevisiae; conditions: 15 μM substrate, up to 24 h
Method in brief: as §1

[9] = target: recombinant CeDcpS; conditions: substrate m^7GpppBODIPY; cited from earlier work
[10] = condition (2): 20 °C, pH 7.6, 0.2 μM DcpS
[11] = condition (1): 37 °C, pH 8.0, 0.02 or 0.2 μM DcpS

T2 sequence (D3K0N9 whole entry): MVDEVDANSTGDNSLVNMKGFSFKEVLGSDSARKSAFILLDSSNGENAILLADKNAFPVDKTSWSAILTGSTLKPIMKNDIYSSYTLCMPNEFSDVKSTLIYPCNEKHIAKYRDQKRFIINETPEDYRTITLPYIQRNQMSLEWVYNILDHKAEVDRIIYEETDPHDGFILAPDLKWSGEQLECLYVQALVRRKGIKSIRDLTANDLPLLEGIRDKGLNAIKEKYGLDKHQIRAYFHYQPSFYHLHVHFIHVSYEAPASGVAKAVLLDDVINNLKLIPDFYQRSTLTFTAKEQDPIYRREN
ScDcpS, sequence (Q06151 whole entry): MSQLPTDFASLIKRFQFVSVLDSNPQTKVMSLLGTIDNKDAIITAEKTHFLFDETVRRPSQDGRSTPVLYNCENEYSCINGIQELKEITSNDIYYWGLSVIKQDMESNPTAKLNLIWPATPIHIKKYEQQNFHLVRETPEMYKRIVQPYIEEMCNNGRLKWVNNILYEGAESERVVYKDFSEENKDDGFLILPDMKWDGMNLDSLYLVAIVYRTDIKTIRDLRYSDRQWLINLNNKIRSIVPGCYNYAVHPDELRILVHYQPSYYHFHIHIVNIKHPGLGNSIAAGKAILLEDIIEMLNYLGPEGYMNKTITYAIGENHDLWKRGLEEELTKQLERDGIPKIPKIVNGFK

Row | SMILES | Equilibrium association constant KAS, CeDcpS [1] [µM⁻¹] | Equilibrium association constant KAS, AsDcpS [3] [µM⁻¹] | Hydrolysis by DcpS (HPLC) [5, 10] | Hydrolysis by DcpS (HPLC) [6, 10] | Hydrolysis by DcpS (HPLC) [7, 10] | Hydrolysis by DcpS (HPLC) [8, 10] | Hydrolysis by DcpS (HPLC, Figure 3) ([5]; condition (2): 20 °C, pH 7.6) | Hydrolysis by DcpS (HPLC, Figure 3) ([7]; condition (2): 20 °C, pH 7.6) | other results
1 | C[n+]1cn([C@@H]2O[C@H](COP(=O)(O)O)[C@@H](O)[C@H]2O)c2nc(N)[nH]c(=O)c21 [m^7GMP, 7-methylguanosine monophosphate] | 8.00 ± 0.65 | 26.35 ± 1.84 | – | – | – | – | – | – | Competitor concentration for 50% inhibition, fold higher than for m^7GDP [2]: about 20 fold; Equilibrium association constant KAS, HsDcpS [4]: 19 ± 1 µM⁻¹
2 | C[n+]1cn([C@@H]2O[C@H](COP(=O)(O)OP(=O)(O)OP(=O)(O)OC[C@H]3O[C@@H](n4c[n+](C)c5c(=O)[nH]c(N)nc54)[C@H](O)[C@@H]3O)[C@@H](O)[C@H]2O)c2nc(N)[nH]c(=O)c21 [m^7Gpppm^7G] | – | – | significantly slower than that of m^7GpppG | significantly slower than that of m^7GpppG | significantly slower than that of m^7GpppG | significantly slower than that of m^7GpppG | – | – | –
3 | CN(C)c1nc2c(c(=O)[nH]1)[n+](C)cn2[C@@H]1O[C@H](COP(=O)(O)OP(=O)(O)OP(=O)(O)OC[C@H]2O[C@@H](n3cnc4c(=O)[nH]c(N)nc43)[C@H](O)[C@@H]2O)[C@@H](O)[C@H]1O [m3^2,2,7GpppG] | – | – | – | – | – | – | readily hydrolyze | readily hydrolyze | Hydrolysis by DcpS (HPLC, Figure 3) ([6]; condition (2): 20 °C, pH 7.6, 0.02 μM DcpS, 60 min or 24 h): not observed; Ki [9]: 28 µM
4 | CN(C)c1nc2c(c(=O)[nH]1)[n+](C)cn2[C@@H]1O[C@H](COP(=O)(O)OP(=O)(O)OP(=O)(O)O)[C@@H](O)[C@H]1O [m3^2,2,7GTP] | – | – | – | – | – | – | have activity | have activity | –
5 | CN(C)c1nc2c(c(=O)[nH]1)[n+](C)cn2[C@@H]1O[C@H](COP(=O)(O)OP(=O)(O)O)[C@@H](O)[C@H]1O [m3^2,2,7GDP, 2,2,7-trimethylguanosine diphosphate] | 1.44 ± 0.26 | 0.53 ± 0.16 | resistant to cleavage | resistant to cleavage | resistant to cleavage | resistant to cleavage | – | – | Hydrolysis by DcpS (HPLC) [5, 11]: not degraded; Hydrolysis by DcpS (HPLC) [6, 11]: not degraded; Hydrolysis by DcpS (HPLC) [7, 11]: not degraded; Hydrolysis by DcpS (HPLC) [8, 11]: not degraded
